{"source": "paper PMC9530961", "about": "(Molecular Therapy. Nucleic Acids, 2022)", "key": {"CSNK2A1 mRNA [1]": {"test_system": "CSNK2A1 mRNA", "test": "qPCR gene silencing in OVCAR3 cells", "type": "cell-based", "conditions": "48 h, 10% FBS", "in_short": "(§1)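 Cells were seeded at 50,000/well and treated with peptide complexes of CSNK2A1-targeting or non-targeting siRNA at increasing N:P ratios in McCoy's 5A/DMEM with 10% FBS. Medium was replaced after a PBS wash at 24 h, for 48 h total. CSNK2A1 mRNA was quantified by TaqMan qRT-PCR with 18S as reference.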"}, "RNase A": {"biological_target": "T1, RNase A (Bos taurus, UniProt P61823)", "T1 sequence (P61823 27-150)": "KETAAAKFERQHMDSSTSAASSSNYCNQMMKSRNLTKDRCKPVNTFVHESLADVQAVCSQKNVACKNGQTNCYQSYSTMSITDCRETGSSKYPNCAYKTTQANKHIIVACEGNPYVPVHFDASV", "test": "Protection of siRNA from RNase A degradation, agarose gel electrophoresis", "type": "in vitro ADME", "conditions": "complexes with siNT, 5 μg/mL RNase A, 37°C, 1 h, 6% SDS", "in_short": "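Non-targeting siRNA (10 μM solution) was mixed with each peptide (10 μM solution in RNase-free water) at several N:P ratios and held 20 min at room temperature. Complexes or free siRNA were left untreated or exposed to 5 μg/mL RNase A at 37°C for 1 h, then dissociated with 6% SDS. Samples were run on 2% agarose at 100 V, ethidium bromide-stained and imaged for intact siRNA.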"}, "[2]": {"test_system": "MCF10a breast epithelial cells", "test": "Cell viability of healthy cells", "type": "cell-based", "conditions": "48 h"}, "CSNK2A1 mRNA [3]": {"test_system": "CSNK2A1 mRNA", "test": "qPCR gene silencing in CAOV3 cells", "type": "cell-based", "conditions": "CAOV3, 80:1 N:P ratio, 48 h", "in_short": "as §1"}}}
{"substance": "WEADIVADIVADIVAGGG-(d)RRRRRRRRR [DIVA3]", "values": [{"measurement": "CSNK2A1 mRNA silencing efficacy", "setting": "CSNK2A1 mRNA [1]; OVCAR3, siCSNK2A1 complex at 60:1 versus siNT complex", "value": 47, "unit": "%"}]}
{"substance": "WEADIVADIVHDIVADIVAGGG-(d)RRRRRRRRR [DIV3H]", "values": [{"measurement": "CSNK2A1 mRNA silencing efficacy", "setting": "CSNK2A1 mRNA [1]; OVCAR3, siCSNK2A1 complex at 80:1 versus siNT complex", "value": 72, "unit": "%"}]}
{"substance": "WEADIVADIVWDIVADIVAGGG-(d)RRRRRRRRR [DIV3W]", "values": [{"measurement": "siRNA degradation after incubation with RNase A", "setting": "RNase A", "value": "Minimal degradation"}, {"measurement": "cytotoxic effects on healthy cells", "setting": "[2]", "value": "no cytotoxic effects were observed"}, {"measurement": "CSNK2A1 mRNA knockdown, maximum", "setting": "CSNK2A1 mRNA [3]", "value": 80, "unit": "%"}]}
